Assay results: ChEMBL document CHEMBL1240474, “Pharmacological evaluation and characterizations of newly synthesized 1,2,4-triazoles” (2010)
In brackets after ≈: the same amount, converted by molar mass.

What was measured:
Assay type in all cases: functional
Aspergillus niger = test: Antifungal activity against Aspergillus niger MTCC 282 by broth microdilution method
Escherichia coli = test: Antibacterial activity against Escherichia coli MTCC 443 by broth microdilution method
Summary of the method: (§1)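 Serial dilutions in Mueller Hinton broth, drugs diluted in DMSO from a 2000 µg/ml stock, inoculum adjusted by turbidity to 10⁸ CFU/ml, ampicillin as reference. Primary screen at 500, 250 and 125 µg/ml; actives retested at 100 down to 1.5625 µg/ml. Incubated overnight at 37 °C.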

[1] = tested on: Mycobacterium tuberculosis; test: Antimycobacterial activity against Mycobacterium tuberculosis H37Rv at MIC concentration after up to 28 days
Streptococcus pyogenes = test: Antibacterial activity against Streptococcus pyogenes MTCC 442 by broth microdilution method; summary of the method: as §1
Staphylococcus aureus = test: Antibacterial activity against Staphylococcus aureus MTCC 96 by broth microdilution method; summary of the method: as §1
Aspergillus clavatus = test: Antifungal activity against Aspergillus clavatus MTCC 1323 by broth microdilution method
Pseudomonas aeruginosa = test: Antibacterial activity against Pseudomonas aeruginosa MTCC 2488 by broth microdilution method; summary of the method: as §1
Candida albicans = test: Antifungal activity against Candida albicans MTCC 227 by broth microdilution method
[2] = tested on: Mycobacterium tuberculosis; test: Antimycobacterial activity against Mycobacterium tuberculosis H37Rv after up to 28 days; conditions: 672 h
Summary of the method: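 Lowenstein-Jensen agar dilution against M. tuberculosis H37Rv. Compounds were made up as 2000 µg/ml DMSO stocks and added to liquid L.J. medium at primary levels of 1000, 500 and 250 µg/ml and secondary levels of 200–3.25 µg/ml. The medium was inspissated, held 24 h at 37 °C, then streaked with bacilli from saline suspension. Growth was read at 12, 22 and 28 days against drug-free controls. MIC was the lowest concentration giving no colonies or fewer than 20.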

SMILES	MIC (Aspergillus niger)	MIC (Escherichia coli)	inhibition (INH) [1]	MIC (Streptococcus pyogenes)	MIC (Staphylococcus aureus)	MIC (Aspergillus clavatus)	MIC (Pseudomonas aeruginosa)	MIC (Candida albicans)	MIC [2]
COc1ccc2nc(NN)sc2c1	500 µg/mL (≈ 2560 µM)	62.5 µg/mL (≈ 320 µM)	99%	250 µg/mL (≈ 1280 µM)	200 µg/mL (≈ 1020 µM)	250 µg/mL (≈ 1280 µM)	125 µg/mL (≈ 640 µM)	500 µg/mL (≈ 2560 µM)	50 µg/mL (≈ 256 µM)
CC1(C)S[C@@H]2[C@H](NC(=O)[C@H](N)c3ccccc3)C(=O)N2[C@H]1C(=O)O [AMPICILLIN]		100 µg/mL (≈ 286 µM)		100 µg/mL (≈ 286 µM)	250 µg/mL (≈ 715 µM)		100 µg/mL (≈ 286 µM)		
Cc1ccc(-c2nnc(-c3cccnc3)n2Nc2nc3cc(Cl)c(Cl)cc3s2)cc1	500 µg/mL (≈ 1100 µM)	100 µg/mL (≈ 221 µM)	99%	500 µg/mL (≈ 1100 µM)	250 µg/mL (≈ 551 µM)	250 µg/mL (≈ 551 µM)	500 µg/mL (≈ 1100 µM)	200 µg/mL (≈ 441 µM)	100 µg/mL (≈ 221 µM)
NNc1nc2ccc(F)cc2s1	> 1000 µg/mL	250 µg/mL (≈ 1360 µM)	98%	250 µg/mL (≈ 1360 µM)	500 µg/mL (≈ 2730 µM)	> 1000 µg/mL	250 µg/mL (≈ 1360 µM)	250 µg/mL (≈ 1360 µM)	250 µg/mL (≈ 1360 µM)
Cc1ccc(-c2nnc(-c3cccnc3)n2Nc2nc3c(Cl)cccc3s2)cc1	> 1000 µg/mL	125 µg/mL (≈ 298 µM)	99%	500 µg/mL (≈ 1190 µM)	250 µg/mL (≈ 597 µM)	1000 µg/mL (≈ 2390 µM)	500 µg/mL (≈ 1190 µM)	500 µg/mL (≈ 1190 µM)	25 µg/mL (≈ 59.7 µM)
Cc1ccc2nc(NN)sc2c1	1000 µg/mL (≈ 5580 µM)	100 µg/mL (≈ 558 µM)	98%	250 µg/mL (≈ 1390 µM)	250 µg/mL (≈ 1390 µM)	> 1000 µg/mL	500 µg/mL (≈ 2790 µM)	250 µg/mL (≈ 1390 µM)	1000 µg/mL (≈ 5580 µM)
Cc1ccc(-c2nnc(-c3cccnc3)n2Nc2nc3ccc(Br)cc3s2)cc1	500 µg/mL (≈ 1080 µM)	100 µg/mL (≈ 216 µM)	99%	125 µg/mL (≈ 270 µM)	125 µg/mL (≈ 270 µM)	1000 µg/mL (≈ 2160 µM)	100 µg/mL (≈ 216 µM)	1000 µg/mL (≈ 2160 µM)	50 µg/mL (≈ 108 µM)
Cc1ccc(-c2nnc(-c3cccnc3)n2Nc2nc3c(C)cccc3s2)cc1	250 µg/mL (≈ 627 µM)	250 µg/mL (≈ 627 µM)	98%	250 µg/mL (≈ 627 µM)	500 µg/mL (≈ 1250 µM)	200 µg/mL (≈ 502 µM)	500 µg/mL (≈ 1250 µM)	100 µg/mL (≈ 251 µM)	500 µg/mL (≈ 1250 µM)
NNc1nc2cc(Cl)c(Cl)cc2s1	500 µg/mL (≈ 2140 µM)	100 µg/mL (≈ 427 µM)	99%	500 µg/mL (≈ 2140 µM)	250 µg/mL (≈ 1070 µM)	1000 µg/mL (≈ 4270 µM)	125 µg/mL (≈ 534 µM)	500 µg/mL (≈ 2140 µM)	250 µg/mL (≈ 1070 µM)
NNc1nc2c(Cl)cccc2s1	500 µg/mL (≈ 2500 µM)	250 µg/mL (≈ 1250 µM)	99%	500 µg/mL (≈ 2500 µM)	500 µg/mL (≈ 2500 µM)	500 µg/mL (≈ 2500 µM)	250 µg/mL (≈ 1250 µM)	1000 µg/mL (≈ 5010 µM)	100 µg/mL (≈ 501 µM)
Cc1ccc(-c2nnc(-c3cccnc3)o2)cc1	500 µg/mL (≈ 2110 µM)	250 µg/mL (≈ 1050 µM)	98%	250 µg/mL (≈ 1050 µM)	100 µg/mL (≈ 421 µM)	500 µg/mL (≈ 2110 µM)	100 µg/mL (≈ 421 µM)	1000 µg/mL (≈ 4210 µM)	500 µg/mL (≈ 2110 µM)
NNc1nc2ccc([N+](=O)[O-])cc2s1	500 µg/mL (≈ 2380 µM)	250 µg/mL (≈ 1190 µM)	99%	500 µg/mL (≈ 2380 µM)	500 µg/mL (≈ 2380 µM)	1000 µg/mL (≈ 4760 µM)	250 µg/mL (≈ 1190 µM)	500 µg/mL (≈ 2380 µM)	250 µg/mL (≈ 1190 µM)
NNc1nc2ccc(Cl)cc2s1	200 µg/mL (≈ 1000 µM)	100 µg/mL (≈ 501 µM)	99%	500 µg/mL (≈ 2500 µM)	500 µg/mL (≈ 2500 µM)	250 µg/mL (≈ 1250 µM)	125 µg/mL (≈ 626 µM)	250 µg/mL (≈ 1250 µM)	200 µg/mL (≈ 1000 µM)
NNc1nc2ccc(Br)cc2s1	500 µg/mL (≈ 2050 µM)	500 µg/mL (≈ 2050 µM)	97%	500 µg/mL (≈ 2050 µM)	250 µg/mL (≈ 1020 µM)	500 µg/mL (≈ 2050 µM)	500 µg/mL (≈ 2050 µM)	500 µg/mL (≈ 2050 µM)	500 µg/mL (≈ 2050 µM)
Cc1ccc(-c2nnc(-c3cccnc3)n2Nc2nc3ccc([N+](=O)[O-])cc3s2)cc1	500 µg/mL (≈ 1160 µM)	100 µg/mL (≈ 233 µM)	98%	125 µg/mL (≈ 291 µM)	250 µg/mL (≈ 582 µM)	500 µg/mL (≈ 1160 µM)	200 µg/mL (≈ 466 µM)	500 µg/mL (≈ 1160 µM)	200 µg/mL (≈ 466 µM)
Cc1ccc(-c2nnc(-c3cccnc3)n2Nc2nc3ccc(Cl)cc3s2)cc1	500 µg/mL (≈ 1190 µM)	250 µg/mL (≈ 597 µM)	99%	500 µg/mL (≈ 1190 µM)	500 µg/mL (≈ 1190 µM)	250 µg/mL (≈ 597 µM)	125 µg/mL (≈ 298 µM)	500 µg/mL (≈ 1190 µM)	100 µg/mL (≈ 239 µM)
COc1ccc2nc(Nn3c(-c4ccc(C)cc4)nnc3-c3cccnc3)sc2c1	500 µg/mL (≈ 1210 µM)	250 µg/mL (≈ 603 µM)	99%	250 µg/mL (≈ 603 µM)	250 µg/mL (≈ 603 µM)	1000 µg/mL (≈ 2410 µM)	125 µg/mL (≈ 302 µM)	250 µg/mL (≈ 603 µM)	62.5 µg/mL (≈ 151 µM)
CO[C@H]1/C=C/O[C@@]2(C)Oc3c(C)c(O)c4c(O)c(c(/C=N/N5CCN(C)CC5)c(O)c4c3C2=O)NC(=O)/C(C)=C\C=C\[C@H](C)[C@H](O)[C@@H](C)[C@@H](O)[C@@H](C)[C@H](OC(C)=O)[C@@H]1C [RIFAMPIN]			98%						40 µg/mL (≈ 48.6 µM)
NNc1nc2c([N+](=O)[O-])cccc2s1	250 µg/mL (≈ 1190 µM)	500 µg/mL (≈ 2380 µM)	98%	250 µg/mL (≈ 1190 µM)	500 µg/mL (≈ 2380 µM)	200 µg/mL (≈ 951 µM)	250 µg/mL (≈ 1190 µM)	200 µg/mL (≈ 951 µM)	500 µg/mL (≈ 2380 µM)
Cc1ccc(-c2nnc(-c3cccnc3)n2Nc2nc3ccc(F)cc3s2)cc1	500 µg/mL (≈ 1240 µM)	250 µg/mL (≈ 621 µM)	98%	100 µg/mL (≈ 248 µM)	125 µg/mL (≈ 311 µM)	250 µg/mL (≈ 621 µM)	250 µg/mL (≈ 621 µM)	500 µg/mL (≈ 1240 µM)	200 µg/mL (≈ 497 µM)
Cc1cccc2sc(NN)nc12	250 µg/mL (≈ 1390 µM)	250 µg/mL (≈ 1390 µM)	98%	500 µg/mL (≈ 2790 µM)	500 µg/mL (≈ 2790 µM)	200 µg/mL (≈ 1120 µM)	250 µg/mL (≈ 1390 µM)	500 µg/mL (≈ 2790 µM)	500 µg/mL (≈ 2790 µM)
COC1=CC(=O)C[C@@H](C)[C@]12Oc1c(Cl)c(OC)cc(OC)c1C2=O [GRISEOFULVIN]	100 µg/mL (≈ 283 µM)					100 µg/mL (≈ 283 µM)		500 µg/mL (≈ 1420 µM)	
Cc1ccc(-c2nnc(-c3cccnc3)n2Nc2nc3c([N+](=O)[O-])cccc3s2)cc1	500 µg/mL (≈ 1160 µM)	12.5 µg/mL (≈ 29.1 µM)	99%	250 µg/mL (≈ 582 µM)	500 µg/mL (≈ 1160 µM)	500 µg/mL (≈ 1160 µM)	25 µg/mL (≈ 58.2 µM)	1000 µg/mL (≈ 2330 µM)	50 µg/mL (≈ 116 µM)
Cc1ccc(-c2nnc(-c3cccnc3)n2Nc2nc3ccc(C)cc3s2)cc1	1000 µg/mL (≈ 2510 µM)	125 µg/mL (≈ 314 µM)	99%	100 µg/mL (≈ 251 µM)	100 µg/mL (≈ 251 µM)	> 1000 µg/mL	250 µg/mL (≈ 627 µM)	500 µg/mL (≈ 1250 µM)	50 µg/mL (≈ 125 µM)
